Usually EC50 stands for the concentration at which the effect is half-maximal.

24 compounds from ChEMBL document CHEMBL2040841, “Design, synthesis and evaluation of triazole functionalized ring-fused 2-pyridones as antibacterial agents” (Eur J Med Chem, 2012) can be followed below.

Activity calls are given as the source filed them. The calls are words filed in the database; no cut-off is given here.

In test [1] the test system is Escherichia coli. Nature of the test: Inhibition of type 1 pili formation in uropathogenic Escherichia coli isolate UTI89 assessed as inhibition of biofilm formation after 24 hrs by crystal violet staining method. In kind it is functional, organism-based. Particulars: isolate UTI89, 24 h. The procedure, abridged: (§1)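 UTI89 grown overnight in LB at 37 °C, then diluted 1:1000 in LB under type-1 pili inducing conditions. Compounds were added at a constant DMSO level, and the plates were incubated 24 h in humid boxes at 26 °C. Wells were washed with water, air dried and stained with 1% crystal violet, and absorbance was read at 600 nm. Growth was monitored in separate plates. Triplicates were compared with DMSO-treated controls.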

The test system of test [2] is Escherichia coli. Nature of the test: Antibacterial activity against uropathogenic Escherichia coli isolate UTI89 assessed as inhibition of biofilm formation at 200 uM after 24 hrs by crystal violet staining method. In kind it is functional, organism-based. The procedure, abridged: as §1

Consider `O=C(O)[C@@H]1CSc2c(-c3cn(Cc4ccccc4)nn3)c(Cc3cccc4ccccc34)cc(=O)n21`, for which the EC50 in the test with Escherichia coli [1] came out at 100 µM. With `O=C(O)[C@@H]1CSc2c(-c3cn([C@@H]4OC[C@@H](O)[C@H](O)[C@H]4O)nn3)c(Cc3cccc4ccccc34)cc(=O)n21`, the EC50 in the test with Escherichia coli [1] is over 200 µM. In the test with Escherichia coli [2], the inhibition result was “inactive”. Regarding `O=C(O)[C@@H]1CSc2c(-c3c[nH]nn3)c(Cc3cccc4ccccc34)c(Br)c(=O)n21`, the EC50 in the test on Escherichia coli [1] was over 200 µM. For the same compound, in the test with Escherichia coli [2], the inhibition result is “inactive”. Regarding `O=C(O)c1c(-c2cn(Cc3ccccc3)nn2)sc2c(-c3cccc(C(F)(F)F)c3)c(Cc3cccc4ccccc34)cc(=O)n12`, in the test on Escherichia coli [1], the EC50 was 50 µM. In the case of `O=C(O)[C@@H]1CSc2c(-c3cn([C@@H]4OC[C@@H](O)[C@H](O)[C@H]4O)nn3)c(Cc3cccc4ccccc34)c(Br)c(=O)n21`, the concentration for a half-maximal effect (EC50) in the test with Escherichia coli [1] is over 200 µM. In the test with Escherichia coli [2], the inhibition entry is “inactive”. For the compound `O=C(O)c1c(-c2c[nH]nn2)sc2c(-c3cccc(C(F)(F)F)c3)c(Cc3cccc4ccccc34)cc(=O)n12`, the EC50 in the test with Escherichia coli [1] was over 200 µM. Besides, in the test with Escherichia coli [2], the inhibition result is “inactive”.

In the case of `Cn1cc(-c2c(Cc3cccc4ccccc34)cc(=O)n3c2SC[C@H]3C(=O)O)nn1`, the concentration for a half-maximal effect (EC50) with Escherichia coli [1] was over 200 µM. In addition, the inhibition entry in the test with Escherichia coli [2] is “inactive”. Take `O=C(O)[C@@H]1CSc2c(-c3cn([C@H](CO)Cc4ccccc4)nn3)c(Cc3cccc4ccccc34)cc(=O)n21`: the EC50 in the test on Escherichia coli [1] is over 200 µM. The inhibition result with Escherichia coli [2] is “inactive”. Turning to `Nc1ccc(Cn2cc(-c3c(Cc4cccc5ccccc45)cc(=O)n4c3SC[C@H]4C(=O)O)nn2)cc1`, the EC50 in the test with Escherichia coli [1] was over 200 µM. Also, the inhibition entry in the test with Escherichia coli [2] is “inactive”. `O=C(O)c1c(-c2cn(Cc3ccccc3)nn2)sc2c(C3CC3)c(Cc3cccc4ccccc34)cc(=O)n12`: the EC50 in the test on Escherichia coli [1] was over 200 µM. Also, in the test with Escherichia coli [2], the inhibition entry is “inactive”. For `O=C(O)[C@@H]1CSc2c(-c3cn(Cc4ccc([N+](=O)[O-])cc4)nn3)c(Cc3cccc4ccccc34)c(Br)c(=O)n21`, the EC50 in the test on Escherichia coli [1] was found to be 35 µM.

`O=C(O)[C@@H]1CSc2c(-c3cn(Cc4ccccc4)nn3)c(Cc3cccc4ccccc34)c(Br)c(=O)n21`: the 50% effective concentration (EC50) in the test on Escherichia coli [1] amounted to 100 µM.

For `CCn1cc(-c2c(Cc3cccc4ccccc34)c(Br)c(=O)n3c2SC[C@H]3C(=O)O)nn1`, the EC50 in the test on Escherichia coli [1] is over 200 µM. The inhibition result in the test with Escherichia coli [2] is “inactive”. Take `O=C(O)[C@@H]1CSc2c(-c3cn([C@H](CO)Cc4ccccc4)nn3)c(Cc3cccc4ccccc34)c(Br)c(=O)n21`: in the test with Escherichia coli [1], the EC50 was 150 µM.

With `Cn1cc(-c2c(Cc3cccc4ccccc34)c(Br)c(=O)n3c2SC[C@H]3C(=O)O)nn1`, the EC50 with Escherichia coli [1] was over 200 µM. For the same compound, the inhibition result with Escherichia coli [2] is “inactive”. On to `Cn1cc(-c2sc3c(C4CC4)c(Cc4cccc5ccccc45)cc(=O)n3c2C(=O)O)nn1`, for which the EC50 in the test on Escherichia coli [1] amounted to 150 µM. Also, the inhibition result in the test with Escherichia coli [2] is “inactive”.

Consider `Cc1ccc(Cn2cc(-c3c(Cc4cccc5ccccc45)c(Br)c(=O)n4c3SC[C@H]4C(=O)O)nn2)cc1`, for which, in the test on Escherichia coli [1], the concentration giving a half-maximal response (EC50) was determined as 200 µM. Also, in the test with Escherichia coli [2], the inhibition result was “inactive”.

For the compound `Cn1cc(-c2sc3c(-c4cccc(C(F)(F)F)c4)c(Cc4cccc5ccccc45)cc(=O)n3c2C(=O)O)nn1`, the EC50 in the test on Escherichia coli [1] is 9 µM. With `O=C(O)[C@@H]1CSc2c(-c3c[nH]nn3)c(Cc3cccc4ccccc34)cc(=O)n21`, in the test with Escherichia coli [1], the EC50 was over 200 µM. For the same compound, the inhibition entry in the test with Escherichia coli [2] is “inactive”. As for `Cc1ccc(Cn2cc(-c3c(Cc4cccc5ccccc45)cc(=O)n4c3SC[C@H]4C(=O)O)nn2)cc1`, the concentration giving a half-maximal response (EC50) in the test with Escherichia coli [1] was found to be 75 µM. With `O=C(O)[C@@H]1CSc2c(-c3cn(CC4CC4)nn3)c(Cc3cccc4ccccc34)cc(=O)n21`, the EC50 in the test with Escherichia coli [1] is over 200 µM. Also, the inhibition entry with Escherichia coli [2] was “inactive”. In the same order, the values of `O=C(O)[C@@H]1CSc2c(-c3cn(CC4CC4)nn3)c(Cc3cccc4ccccc34)c(Br)c(=O)n21` are over 200 µM and “inactive”. `O=C(O)c1c(-c2c[nH]nn2)sc2c(C3CC3)c(Cc3cccc4ccccc34)cc(=O)n12`: in the test with Escherichia coli [1], the EC50 was 75 µM. For the compound `CCn1cc(-c2c(Cc3cccc4ccccc34)cc(=O)n3c2SC[C@H]3C(=O)O)nn1`, the EC50 in the test on Escherichia coli [1] was over 200 µM. In the test on Escherichia coli [2], the inhibition result is “inactive”.
